# Insulin prom up = MIN6 insulin promoter up-regulation; AID 1625; MIN6 insulin promoter-GFP reporter, high-content imaging; stronger effect = higher value; z-score at 5 µM; actives 0.3% (n = 190,000);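 active means z-score above 3 at 5 µM with at least 500 cells counted in the well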
# ABCG2 inh = blocks JC-1 efflux by human ABCG2 transporter; Q9UNQ0; IgMXP3 cells, flow cytometry; inhibition, % at 6.6 µM; actives 0.1% (n = 190,000);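 active means inhibition above 80%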;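 further: 0% = DMSO and 100% = nicardipine control wells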
#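 Measure – % inhibition of efflux relative to nicardipine and DMSO · Test system – ABCG2 IgMXP3 and barcoded ABCB1 CCRF-Adr cell mix · Control set – nicardipine as high control, DMSO as low control · Compound – one concentration, 6.6 µM final · Signal – flow cytometry of retained JC-1 fluorescence · Timing – 10 min exposure at 25 °C with rotation, no wash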
# SDO1 yeast rescue = sdo1-depleted yeast growth rescue; S. cerevisiae sdo1-depleted JHY4D growth rescue, OD600 30 h; stronger effect = higher value; pdr5 snq2 efflux-pump mutant strain; z-score at 10 µM; actives 0.21% (n = 140,000); AID 817;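 active means z-score above 3 at both the 24 hr and the 30 hr optical density reads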;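 further: z-score against mean and SD of all compound wells on the same plate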
# Autophagy HCS = autophagy modulation, high-content screen; MEF GFP-LC3 puncta imaging; test concentration mostly 10 µM; calls only at 10 µM (by protocol); actives 0.98% (n = 190,000);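 active means percentage of spot-positive cells more than 3 SD above its plate mean, without a fluorescence outlier flag or 80% toxicity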;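 further: spot-positive cell cutoff set from DMSO-treated cells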
# ROMK mod = modulators of human ROMK potassium channel | P48048 | B-score at 10 µM | AID 1918 | actives 2% (n = 130,000) | Tet-inducible ROMK, thallium flux fluorescence; actives lie on both sides;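 active means signal ratio slope over the read window, or its plate-corrected B-score, at least 3 SD from the plate mean, either direction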;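 further: B-score of the F/F0 ratio slope over 7 to 12 s after thallium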
# ABCB1 inh = inhibitors of human ABCB1 transporter, ABCG2 counter-screen; CCRF-Adr cells, JC-1 efflux, flow cytometry; inhibition, % at 6.6 µM; actives 0.067% (n = 190,000); AID 1326; in the data active means inhibition above about 40%;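 further: 0% = vehicle and 100% = reference inhibitor; higher value means more JC-1 retained so stronger ABCB1 efflux block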
# Target sequence (P08183 whole entry, looked up): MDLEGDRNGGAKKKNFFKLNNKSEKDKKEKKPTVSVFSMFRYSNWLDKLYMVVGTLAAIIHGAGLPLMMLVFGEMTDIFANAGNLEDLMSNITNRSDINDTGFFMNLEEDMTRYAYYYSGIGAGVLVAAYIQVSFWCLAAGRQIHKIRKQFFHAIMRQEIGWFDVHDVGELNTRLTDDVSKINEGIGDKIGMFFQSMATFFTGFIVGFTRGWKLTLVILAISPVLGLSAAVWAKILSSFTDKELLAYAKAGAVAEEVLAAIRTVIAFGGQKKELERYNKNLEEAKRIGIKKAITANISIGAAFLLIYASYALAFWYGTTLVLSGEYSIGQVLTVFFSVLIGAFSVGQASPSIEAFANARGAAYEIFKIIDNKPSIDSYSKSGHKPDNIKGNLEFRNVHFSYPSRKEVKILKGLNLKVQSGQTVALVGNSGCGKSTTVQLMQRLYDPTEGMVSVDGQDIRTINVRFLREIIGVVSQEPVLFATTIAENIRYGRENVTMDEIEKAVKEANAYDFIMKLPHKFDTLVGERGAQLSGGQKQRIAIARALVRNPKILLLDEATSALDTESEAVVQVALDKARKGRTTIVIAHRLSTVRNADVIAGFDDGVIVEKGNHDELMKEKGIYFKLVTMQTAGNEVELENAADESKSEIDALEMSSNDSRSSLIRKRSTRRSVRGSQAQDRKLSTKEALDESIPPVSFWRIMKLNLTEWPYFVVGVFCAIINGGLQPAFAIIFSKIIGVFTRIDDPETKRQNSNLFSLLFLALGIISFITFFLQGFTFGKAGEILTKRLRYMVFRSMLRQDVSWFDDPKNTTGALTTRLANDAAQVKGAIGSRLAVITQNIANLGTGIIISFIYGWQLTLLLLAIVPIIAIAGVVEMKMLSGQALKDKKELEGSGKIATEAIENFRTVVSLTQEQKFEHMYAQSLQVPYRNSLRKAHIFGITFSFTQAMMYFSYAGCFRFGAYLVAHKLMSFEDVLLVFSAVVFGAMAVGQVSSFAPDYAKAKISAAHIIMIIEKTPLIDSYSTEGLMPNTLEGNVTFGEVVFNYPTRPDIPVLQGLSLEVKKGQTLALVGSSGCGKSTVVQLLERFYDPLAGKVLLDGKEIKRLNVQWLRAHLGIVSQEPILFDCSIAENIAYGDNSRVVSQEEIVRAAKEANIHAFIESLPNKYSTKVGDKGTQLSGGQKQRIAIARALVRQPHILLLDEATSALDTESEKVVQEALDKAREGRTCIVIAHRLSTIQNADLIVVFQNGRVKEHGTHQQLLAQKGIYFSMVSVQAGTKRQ
# SDO1 rescue DR = SDO1-depleted yeast growth rescue confirmation. shares compounds with SDO1 yeast rescue. S. cerevisiae JHY4D (SDO1-depleted) growth rescue, OD600, 30 h; stronger effect = higher value; efflux-deficient strain, SNQ2 and PDR5 mutated. OD recovery (concentration not given with the values). actives 44% (n = 440). AID 949;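 active means yeast growth recovered at 30 hours, either rising with dose fitted slope above 0.001 or with average optical density gain above 0.07, some results past the limit were not filed as active; inactive means growth falling with dose or no effect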;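 further: gain in OD600 from 0 h to 30 h averaged across all seven doses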
# The depositor's hits bear a star; i = inactive; nt = no result shown. In the library only some 2.3% were active in any assay of this set; here they are far more common.
SMILES,Insulin prom up,ABCG2 inh,SDO1 yeast rescue,Autophagy HCS,ROMK mod,ABCB1 inh,SDO1 rescue DR
O=C1CN(C(=O)CSc2nc(-c3ccc(Cl)cc3)cs2)c2ccccc2N1,-0.55,10,-0.78,i,nt,1,nt
Cc1cccc(CCN2CCC(C(=O)c3ccc(NS(C)(=O)=O)cc3)CC2)n1,-0.06,0,nt,nt,nt,nt,nt
Cc1ccc(S(=O)(=O)N2CC=C(c3ccc(F)cc3)CC2)cc1,0.13,-1,7.1*,i,0.18,0,0.03
CC1(C)C(=O)OC(c2ccccc2)C2(CCCC2)C1=O (stereo not drawn),0.7,1,3.2*,i,1.6,0,0.061
CCNC(=O)C/C(C)=N/NC(=O)C(=O)Nc1ccc(CC)cc1,-0.96,-3,nt,i,0.39,-2,nt
CCOC(=O)c1cccc(NC(=O)CSc2nnc(COc3ccccc3C)o2)c1,nt,43,1.2,i,nt,0,0.054
Cc1cc(Sc2nc(N)ncc2[N+](=O)[O-])ncn1,-0.86,7,nt,i,0.014,0,nt
CCOC(=O)COc1c(/C=N\O)cc(Cl)cc1OC,-0.02,11,nt,i,0.077,1,nt
Cc1ccc2nc(Cl)c(/C=N/Nc3nc(C)cc(C)n3)c(=O)n2c1,-0.83,32,0.21,i,nt,1,nt
CC(CCc1ccccc1)NC(=O)CSc1nc(N)cc(N)n1 (stereo not drawn),0.85,0,13*,i,nt,0,0.11*
O=S(=O)(NCc1ccccc1)c1cnc[nH]1,0.27,-5,0.11,i,nt,-6,nt
Cc1nc2ccccc2n1/N=C/c1cccnc1,-0.59,2,0.29,i,1.2,0,nt
O=C(c1cc(-c2ccco2)nc2ccccc12)N1CCN(c2ccc(F)cc2)CC1,0.81,4,-0.97,i,0.025,3,nt
N#C/C(=C\c1ccc(O)cc1)C(=O)N1CCCC1,-0.05,nt,nt,nt,nt,nt,nt
COc1cccc(C(=O)Nc2ccc(NC(=O)C3CC3)cn2)c1,-0.16,5,2.4,i,nt,1,0.084*
CN(C)CCNC(=O)c1coc(=O)c(Br)c1,-0.21,0,13*,i,nt,0,0.053
CCOC(=O)N/N=C/c1c(F)cccc1F,-0.48,12,0.12,i,-0.44,1,nt
COc1ccc(N2CC(C(=O)NCCCN3CCOCC3)CC2=O)cc1 (stereo not drawn),-0.18,25,1.8,i,nt,3,0.084*
O=C(CSc1nc(Nc2ccccc2)nc(N2CCOCC2)n1)N1CCCC1,-0.57,2,4*,i,nt,-1,0.1
CCOc1ccc(NC2=NCCC(=O)N2Cc2cccs2)cc1,-0.57,2,-0.65,i,0.042,0,nt
COc1ccc(OC)c(NC(=O)Nc2nnc(N3CCCCC3C)s2)c1 (stereo not drawn),0.83,nt,nt,nt,nt,nt,nt
Cn1ccnc1SCC(=O)Nc1cccc(S(=O)(=O)N2CCCCC2)c1,-0.51,10,nt,i,-1.1,2,nt
CC(C)c1ccc(/C=C/C(=O)NC2CCCCC2)cc1,0.37,10,0.01,i,nt,1,nt
COc1ccc(CNc2nc3c(c(=O)n(Cc4ccc(Br)cc4)c(=O)n3C)n2C)cc1,-0.78,3,-0.01,i,-1.2,1,0.069
Cc1ccc(N(Cc2ccc(C(=O)NCCSc3ccccn3)cc2)S(C)(=O)=O)cc1C,0.19,11,7.2*,i,-2,1,0.1*
C=CCN(C)CC/C=C1\c2ccccc2CSc2ccccc21,nt,-1,-0.08,i,-0.68,1,nt
CN(CC(=O)NCc1cccnc1)S(=O)(=O)c1ccc2c(c1)c(=O)n(C)c(=O)n2C,0.5,2,3*,i,nt,1,0.074*
O=C(COC(=O)Cc1cccs1)Nc1ccccc1,-0.85,2,1.3,i,nt,0,0.034*
COc1cc(/C=C/C(=O)c2ccc(NS(=O)(=O)c3ccc(C)cc3)cc2)cc(OC)c1O,-2.1,0,11*,i,nt,0,0.055
CCN(CC)C(=O)NCc1c(C)cc(C)cc1C,-0.03,0,nt,i,0.83,0,nt

# From PubChem BioAssay
